Measurements from ChEMBL document CHEMBL2010803, “Novel NSAID 1-acyl-4-cycloalkyl/arylsemicarbazides and 1-acyl-5-benzyloxy/hydroxy carbamoylcarbazides as potential anticancer agents and antioxidants” (Eur J Med Chem, 2012).
Active and inactive are the calls of the source. The calls are words filed in the database; no cut-off is given here.

Columns and labels:
[1] = test system: MCF7; experiment: Cytostatic activity against human MCF7 cells after 72 hrs by MTT assay; type: functional, cell-based; details: MCF7, 72 h
Procedure, shortened: (§1)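 Monolayers in DMEM with 10% FBS, 2 mM L-glutamine and penicillin/streptomycin, 37 °C, 5% CO2. Seeded at 1–3 × 10^4 cells/ml, then compound added in tenfold dilutions (10⁻⁸–10⁻⁴ M) for 72 h. MTT read at 570 nm; percent growth taken against time-zero and untreated controls. IC50 by linear regression; quadruplicate, at least two experiments.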

[2] = test system: NCI-H460; experiment: Cytostatic activity against human NCI-H460 cells after 72 hrs by MTT assay; type: functional, cell-based; details: NCI-H460, 72 h; procedure, shortened: as §1
[3] = test system: Vesicular stomatitis virus; experiment: Antiviral activity against VSV infected in human lung fibroblast assessed as inhibition of virus-induced cytopathic effect at 0.32 to 100 uM; type: functional, organism-based
[4] = test system: Punta Toro virus; experiment: Antiviral activity against Punta Toro virus infected in african green monkey Vero cells assessed as inhibition of virus-induced cytopathic effect at 0.32 to 100 uM; type: functional, organism-based
Procedure, shortened: (§2)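 Confluent cell cultures were infected with 100 CCID50 of virus in the presence of test compound at 100, 40, 8, 1.6 and 0.32 μM. Cytopathic effect was scored once it was complete in untreated infected controls.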

[5] = test system: Human alphaherpesvirus 1; experiment: Antiviral activity against HSV1 KOS infected in human lung fibroblast assessed as inhibition of virus-induced cytopathic effect at 0.32 to 100 uM; type: functional, organism-based; procedure, shortened: as §2
[6] = test system: Human alphaherpesvirus 2; experiment: Antiviral activity against HSV2 G infected in human lung fibroblast assessed as inhibition of virus-induced cytopathic effect at 0.32 to 100 uM; type: functional, organism-based; details: strain G; procedure, shortened: as §2
[7] = test system: Respiratory syncytial virus; experiment: Antiviral activity against RSV infected in human cervix carcinoma cells assessed as inhibition of virus-induced cytopathic effect at 0.32 to 100 uM; type: functional, organism-based; procedure, shortened: as §2
[8] = test system: Human respirovirus 3; experiment: Antiviral activity against Parainfluenza virus 3 infected in african green monkey Vero cells assessed as inhibition of virus-induced cytopathic effect at 0.32 to 100 uM; type: functional, organism-based; procedure, shortened: as §2
[9] = test system: Radical scavenging activity; experiment: Antioxidant activity assessed as DPPH free radical scavenging activity at 100 uM after 20 mins by spectrophotometric analysis; type: functional
Procedure, shortened: (§3)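 0.05 mM DPPH in absolute ethanol mixed with an equal volume of compound in DMSO (final 100 μM). Shaken and left 20 or 60 min, then absorbance read at 517 nm and percent activity calculated. Three replicates, averaged.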

[10] = Inhibition of soybean LOX assessed as conversion of sodium linoleate to 13- hydroperoxylinoleic acid; design: species or system Glycine max
[11] = test system: Human immunodeficiency virus 1; experiment: Antiviral activity against HIV1 3B infected in human CEM cells assessed as inhibition of virus-induced CEM giant cell formation at 0.32 to 100 uM after 4 days; type: functional, organism-based; details: CCRF-CEM
Procedure, shortened: (§4)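 CEM cells (~3 × 10^5 cells/cm³) exposed to 100 CCID50/ml of virus and seeded into wells holding compound dilutions. Incubated 4 days at 37 °C, then giant cell formation examined microscopically.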

[12] = test system: Coxsackievirus B4; experiment: Antiviral activity against Coxsackievirus B4 infected in human cervix carcinoma cells assessed as inhibition of virus-induced cytopathic effect at 0.32 to 100 uM; type: functional, organism-based; procedure, shortened: as §2
[13] = test system: Radical scavenging activity; experiment: Antioxidant activity assessed as DPPH free radical scavenging activity at 100 uM after 60 mins by spectrophotometric analysis; type: functional; procedure, shortened: as §3
[14] = test system: Coxsackievirus B4; experiment: Antiviral activity against Coxsackievirus B4 infected in african green monkey Vero cells assessed as inhibition of virus-induced cytopathic effect at 0.32 to 100 uM; type: functional, organism-based; procedure, shortened: as §2
[15] = test system: Feline coronavirus; experiment: Antiviral activity against Feline coronavirus infected in feline CRFK cells assessed as inhibition of virus-induced cytopathic effect at 0.32 to 100 uM; type: functional, organism-based; procedure, shortened: as §2
[16] = test system: Influenza B virus; experiment: Antiviral activity against Influenza B virus infected in MDCK cells assessed as inhibition of virus-induced cytopathic effect at 0.32 to 100 uM; type: functional, organism-based
Procedure, shortened: (§5)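 Confluent MDCK monolayers were infected in the presence of the compound at 100, 40, 8, 1.6 and 0.32 μM. Viral cytopathicity was scored once it was complete in untreated infected control cultures.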

[17] = test system: CCRF-CEM; experiment: Cytostatic activity against human CEM cells after 3 days by coulter counter analysis; type: functional, cell-based; details: 72 h
Procedure, shortened: (§6)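 300,000–500,000 cells/ml mixed 1:1 with compound dilutions and incubated at 37 °C for 2 days (L1210) or 3 days (CEM, HeLa). Cell number counted with a Coulter counter; HeLa trypsinized before counting.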

[18] = test system: HaCaT; experiment: Cytostatic activity against human HaCaT cells after 72 hrs by MTT assay; type: ADME, cell-based; procedure, shortened: as §1
[19] = test system: Influenza A virus; experiment: Antiviral activity against Influenza A virus H3N2 infected in MDCK cells assessed as inhibition of virus-induced cytopathic effect at 0.32 to 100 uM; type: functional, organism-based; procedure, shortened: as §5
[20] = test system: L1210; experiment: Cytostatic activity against mouse L1210 cells after 2 days by coulter counter analysis; type: functional, cell-based; details: L1210, 48 h; procedure, shortened: as §6
[21] = test system: Influenza A virus; experiment: Antiviral activity against Influenza A virus H1N1 infected in MDCK cells assessed as inhibition of virus-induced cytopathic effect at 0.32 to 100 uM; type: functional, organism-based; procedure, shortened: as §5
[22] = test system: Human immunodeficiency virus 2; experiment: Antiviral activity against HIV2 ROD infected in human CEM cells assessed as inhibition of virus-induced CEM giant cell formation at 0.32 to 100 uM after 4 days; type: functional, organism-based; details: ISOLATE ROD, CCRF-CEM; procedure, shortened: as §4
[23] = test system: Sindbis virus; experiment: Antiviral activity against Sindbis virus infected in african green monkey Vero cells assessed as inhibition of virus-induced cytopathic effect at 0.32 to 100 uM; type: functional, organism-based; procedure, shortened: as §2
[24] = test system: Felid alphaherpesvirus 1; experiment: Antiviral activity against Feline herpesvirus infected in feline CRFK cells assessed as inhibition of virus-induced cytopathic effect at 0.32 to 100 uM; type: functional, organism-based; procedure, shortened: as §2
[25] = test system: Glycine max; experiment: Inhibition of soybean LOX assessed as conversion of sodium linoleate to 13- hydroperoxylinoleic acid at 100 uM
[26] = test system: Vaccinia virus; experiment: Antiviral activity against Vaccinia virus infected in human lung fibroblast assessed as inhibition of virus-induced cytopathic effect at 0.32 to 100 uM; type: functional, organism-based; details: Orthopoxvirus vaccinia
[27] = test system: Mammalian orthoreovirus 1; experiment: Antiviral activity against Reovirus-1 infected in african green monkey Vero cells assessed as inhibition of virus-induced cytopathic effect at 0.32 to 100 uM; type: functional, organism-based; procedure, shortened: as §2
[28] = test system: Vesicular stomatitis virus; experiment: Antiviral activity against Vesicular stomatitis virus infected in human cervix carcinoma cells assessed as inhibition of virus-induced cytopathic effect at 0.32 to 100 uM; type: functional, organism-based
Procedure, shortened: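 Confluent human cervix carcinoma (HeLa) cultures received 100 CCID50 of VSV together with the compound at 100, 40, 8, 1.6 or 0.32 μM. Cytopathicity was read at the point of full CPE in infected, untreated control wells.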

[29] = Antioxidant activity assessed as inhibition of AAPH-induced linoleic acid lipid peroxidation by measuring conjugated diene hydroperoxide level; type: functional; design: concentration or dose not given beside the values; details: dose or concentration not given here
Procedure, shortened: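 Linoleic acid sodium salt (10 μL of 16 mM) in 0.05 M phosphate buffer pH 7.4 at 37 °C. Oxidation started under air with 50 μL of 40 mM AAPH. Conjugated diene hydroperoxide formation followed as absorbance rise at 234 nm; control contains the same DMSO level. At least triplicate.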

[30] = test system: HCT-116; experiment: Cytostatic activity against human HCT116 cells after 72 hrs by MTT assay; type: functional, cell-based; details: HCT-116, 72 h; procedure, shortened: as §1
[31] = test system: HaCaT; experiment: Selectivity ratio of IC50 for human HaCaT cells to IC50 for human CEM cells
[32] = test system: NCI-H460; experiment: Selectivity ratio of IC50 for human HaCaT cells to IC50 for human NCI-H460 cells
[33] = test system: L1210; experiment: Selectivity ratio of IC50 for human HaCaT cells to IC50 for mouse L1210 cells
[34] = test system: MCF7; experiment: Selectivity ratio of IC50 for human HaCaT cells to IC50 for human MCF7 cells
[35] = test system: HeLa; experiment: Cytostatic activity against human HeLa cells after 3 days by coulter counter analysis; type: functional, cell-based; details: 72 h; procedure, shortened: as §6
[36] = test system: HeLa; experiment: Selectivity ratio of IC50 for human HaCaT cells to IC50 for human HeLa cells
[37] = test system: HaCaT; experiment: Selectivity ratio of IC50 for human HaCaT cells to IC50 for human HCT116 cells

SMILES	IC50 [1]	IC50 [2]	inhibition [3]	inhibition [4]	inhibition [5]	inhibition [6]	inhibition [7]	inhibition [8]	Activity [9]	inhibition [11]	inhibition [12]	Activity [13]	inhibition [14]	inhibition [15]	inhibition [16]	IC50 [17]	IC50 [18]	inhibition [19]	IC50 [20]	inhibition [21]	further results
CC(C(=O)NNC(=O)NCc1ccccc1)c1cccc(Oc2ccccc2)c1 (configuration not stated)	17 µM	19 µM	inactive	inactive	inactive	inactive	inactive	inactive	22%	inactive	inactive	24%	inactive	inactive	inactive	72 µM	46 µM	inactive	63 µM	inactive	IC50 [10]: 75 µM; inhibition [22]: inactive; inhibition [23]: inactive; inhibition [24]: inactive; inhibition [25]: 68%; inhibition [26]: inactive; inhibition [27]: inactive; inhibition [28]: inactive; inhibition [29]: 11%; IC50 [30]: 27 µM
CC(C(=O)NNC(=O)NC(c1ccccc1)c1ccccc1)c1cccc(Oc2ccccc2)c1 (configuration not stated)	7 µM	3 µM	inactive	inactive	inactive	inactive	inactive	inactive	2%	inactive	inactive	4%	inactive	inactive	inactive	11 µM	10 µM	inactive	15 µM	inactive	Ratio IC50 [31]: 2; Ratio IC50 [32]: 2; Ratio IC50 [33]: 2; Ratio IC50 [34]: 2; IC50 [10]: 60 µM; IC50 [35]: 5.7 µM; Ratio IC50 [36]: 2; inhibition [22]: inactive; inhibition [23]: inactive; inhibition [24]: inactive; inhibition [25]: 81%; inhibition [26]: inactive; inhibition [27]: inactive; Ratio IC50 [37]: 2; inhibition [28]: inactive; inhibition [29]: 99%; IC50 [30]: 5 µM
CC(C(=O)NNC(=O)NC1CCCC1)c1cccc(Oc2ccccc2)c1 (configuration not stated)	20 µM	33 µM	inactive	inactive	inactive	inactive	inactive	inactive	16%	inactive	inactive	19%	inactive	inactive	inactive	73 µM	18 µM	inactive	55 µM	inactive	IC50 [35]: 39 µM; inhibition [22]: inactive; inhibition [23]: inactive; inhibition [24]: inactive; inhibition [25]: inactive; inhibition [26]: inactive; inhibition [27]: inactive; inhibition [28]: inactive; inhibition [29]: 21%; IC50 [30]: 36 µM
